Sampled rows, rich in hits. Any-hit rate of the full collection: about 2.4%.
NTR1 ag: agonists of human NTR1, primary screen, imaging, U2OS cells, beta-arrestin-GFP, high content | Neurotensin receptor type 1 (Homo sapiens), P30989 | NTR1-U2OS beta-arrestin-GFP spot imaging, agonist mode | activation, % at 20 µM | 330,000 compounds, 0.17% hits;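 active = activation at or above 40% of the spot to cytoplasm intensity ratio, with at least 20 cells analyzed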;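 note: 0% = DMSO without peptide and 100% = 100 nM NTR1 peptide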
aDG glyco up: activators of alpha-DG glycosylation, primary screen, uHTS, Pro5-aDG cells, AlphaScreen | alpha-DG glycosylation AlphaScreen (IIH6); 0% Pro5, 100% B10-LARGE cell signal | activation, % at 10 µM | 360,000 compounds, 0.22% hits;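 active = activation of at least 8% versus controls, or a plate z-score of at least 8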;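 note: Pro5 are CHO cells carrying HIG-tagged alpha-DG that lacks glycosylation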
MC4R barr agon: MC4R agonists recruiting beta-arrestin, primary screen, cell-based, luminescence, agonist arm of biased-ligand search. Melanocortin receptor 4 (Homo sapiens), P32245. AID 540308, 2011. U2OS MC4R beta-arrestin complementation; percent of melanotan II response, DMSO zero. activation, % at 8.9 µM. 360,000 compounds, 0.98% hits;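 active = activation above a per-plate cutoff, the mean activation of sample wells on that plate plus 3 SD, cut at about 8% in these data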
TAG inh: inhibitors of triacylglycerol accumulation, primary screen, cell-based, uHTS, fluorescence, H9c2. inhibition, % at 12.5 µM. 230,000 compounds, 0.66% hits. H9c2 cells, Nile Red lipid (TAG) fluorescence; cells loaded with 200 µM oleic acid;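 active = pattern-corrected inhibition of lipid staining of at least 50% with the nuclear-stain viability signal not falling by more than 50%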;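 note: 0% = DMSO wells and 100% = triacsin C control wells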
MC4R antagonist: MC4R antagonists of cAMP signaling, primary screen, cell-based, TR-FRET, antagonist arm of biased-ligand search; 360,000 compounds, 0.48% hits; inhibition, % at 6.5 µM; Melanocortin receptor 4 (Homo sapiens), P32245; MC4R-expressing cells, MTII-stimulated cAMP, LANCE TR-FRET;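 active = inhibition above its plate's cutoff, the mean of tested wells on that plate plus 3 SD, cut at about 29% in these data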;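 note: 0% = Melanotan II alone and 100% = Melanotan II plus saturating MCL0020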
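Material: U2OS-MC4R stable cell line | Reagent: Melanotan II challenge after compound preincubation | Doses: One concentration, 6.5 µM nominal | Incubation: 30-min compound preincubation, 1-h Melanotan II challenge, 1-h detection, room temperature | Signal: TR-FRET cAMP assay | Replicates: One well per compound, no replicates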
TbMetRS inhib: T. brucei MetRS inhibitors, primary screen, biochemical, luminescence; methionyl-tRNA synthetase (Trypanosoma brucei brucei); purified T. brucei MetRS, ATP depletion, Kinase-Glo luminescence; inhibition, % at 11.9 µM; 360,000 compounds, 0.4% hits;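 active = inhibition above a per-plate cutoff of the control wells' mean inhibition plus 3 SD, cut at about 5.5% in these data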;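 note: 0% = DMSO wells median and 100% = median of wells with control inhibitor compound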
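Assay system: T. brucei methionyl-tRNA synthetase, purified | Medium: HEPES buffer with MgCl2, KCl, DTT, spermine, BSA, pyrophosphatase | Compound: 11.9 µM single point | Incubation: 15 min enzyme-compound preincubation, 2 h reaction, 10 min detection, 25 °C | Measured by: Kinase-Glo luciferase luminescence reporting remaining unconsumed ATP | Measure: % inhibition normalized to control-well medians | Replication: Singlicate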
U2OS cAMP counter: nonselective cAMP signaling inhibitors, parental cells, counter-screen for MC4R biased antagonist project, cell-based, TR-FRET, U2OS, forskolin, triplicate; AID 602193, 2012; inhibition, % at 6.5 µM; LANCE TR-FRET; shares compounds with MC4R antagonist; 1,600 compounds, 26% hits;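 active = mean inhibition over triplicates above the low-control well mean plus 3 SD, set per campaign, cut at about 13% in these data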;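 note: signal is single emission at 671 nm which falls as cellular cAMP rises; 0% = forskolin-stimulated wells and 100% = buffer without forskolin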
MC4R antag conf: MC4R cAMP antagonists, retest, confirmation, cell-based, TR-FRET. MC4R-expressing cells, MTII-stimulated cAMP. inhibition, % at 6.5 µM. AID 602195, 2012. shares compounds with MC4R antagonist. 1,600 compounds, 27% hits; in the data active = inhibition above about 29%;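 note: 0% = agonist stimulated wells alone and 100% = agonist stimulated wells plus saturating reference antagonist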
MC4R barr conf: MC4R beta-arrestin agonists, retest, confirmation, cell-based, luminescence, U2OS | shares compounds with MC4R barr agon | U2OS MC4R beta-arrestin recruitment; scaled DMSO 0%, Melanotan II 100% | activation, % at 8.9 µM | 2,400 compounds, 31% hits;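 active = mean activation across replicates above the hit cutoff set in the earlier primary screen, cut at about 8% in these data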
MOR DOR agonist: agonists of MOR-DOR heterodimerization, counter-screen for MC4R biased agonist project, cell-based, luminescence | 2,400 compounds, 5.8% hits | shares compounds with MC4R barr agon | U2OS PathHunter beta-arrestin, beta-gal luminescence; percent of deltorphin B response, DMSO zero | activation, % at 9.2 µM;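 active = mean activation across replicates exceeds the hit threshold derived in the earlier primary screen, cut at about 18% in these data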;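 note: 100% = deltorphin B at 0.9 µM final and 0% = DMSO alone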
Target sequence (P35372 whole entry, looked up): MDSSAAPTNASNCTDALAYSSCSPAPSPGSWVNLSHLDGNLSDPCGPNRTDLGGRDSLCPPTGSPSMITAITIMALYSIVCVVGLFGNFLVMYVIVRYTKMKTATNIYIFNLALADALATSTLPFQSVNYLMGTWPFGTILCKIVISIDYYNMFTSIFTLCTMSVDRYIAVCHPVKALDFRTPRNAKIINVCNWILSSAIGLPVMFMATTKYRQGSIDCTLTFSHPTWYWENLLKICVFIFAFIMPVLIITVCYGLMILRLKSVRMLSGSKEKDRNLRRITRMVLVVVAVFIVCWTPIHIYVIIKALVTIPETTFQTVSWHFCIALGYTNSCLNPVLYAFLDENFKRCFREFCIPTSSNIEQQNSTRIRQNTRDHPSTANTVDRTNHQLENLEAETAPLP
Target sequence (P41143 whole entry, looked up): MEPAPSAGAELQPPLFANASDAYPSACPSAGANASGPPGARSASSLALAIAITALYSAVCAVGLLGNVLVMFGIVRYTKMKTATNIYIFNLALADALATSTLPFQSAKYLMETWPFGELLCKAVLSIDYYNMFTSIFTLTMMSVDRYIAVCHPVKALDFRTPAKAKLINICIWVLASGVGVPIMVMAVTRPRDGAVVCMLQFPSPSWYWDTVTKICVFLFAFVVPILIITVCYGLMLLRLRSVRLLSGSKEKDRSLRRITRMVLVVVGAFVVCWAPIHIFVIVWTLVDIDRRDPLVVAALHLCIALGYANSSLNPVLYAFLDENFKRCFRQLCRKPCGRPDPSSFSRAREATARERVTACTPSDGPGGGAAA
TbMetRS confirm: T. brucei MetRS inhibitors, confirmation, biochemical, luminescence. shares compounds with TbMetRS inhib. T. brucei MetRS enzyme, luminescence (ATP depletion). inhibition, % at 11.9 µM. 1,400 compounds, 93% hits. AID 624412, 2012; in the data active = inhibition above about 7%
Jurkat cytotox: Jurkat T cell cytotoxicity, cytotoxicity control for T. brucei MetRS inhibitor project, luminescence, high throughput | shares compounds with TbMetRS inhib | Jurkat cells viability, ATP luminescence | inhibition, % at 8.3 µM | 1,400 compounds, 12% hits | AID 624413, 2012; in the data active = inhibition above about 15%;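 note: 0% = vehicle and 100% = reference inhibitor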
TbMetRS FP orth: T. brucei MetRS inhibitors, orthogonal assay for T. brucei MetRS inhibitor project, biochemical, fluorescence polarization | purified T. brucei MetRS | AID 651607, 2012 | inhibition, % at 11.9 µM | 1,400 compounds, 44% hits | shares compounds with TbMetRS inhib; in the data active = inhibition above about 17%;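 note: 0% = vehicle wells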
* = called active by the depositor.

What do the screens show for `Cc1ccccc1N(C(=O)Cc1c[nH]c2ccccc12)C(C(=O)NC1CCCCC1)c1ccco1` (centres undefined)?
NTR1 ag: 0; aDG glyco up: 0; MC4R barr agon: 21*; MC4R antagonist: -5; TbMetRS inhib: 0; MC4R barr conf: 6; MOR DOR agonist: 11

How did CCN1C(=O)[C@H]2[C@@H](c3ccc(OC)cc3)N[C@]3(CCCN(Cc4ccc(Br)cc4)C3=O)[C@H]2C1=O do in these assays?
aDG glyco up: 0; MC4R barr agon: 1; TAG inh: -8; MC4R antagonist: 18; TbMetRS inhib: -1

Results for Cc1cc(N2CCN(c3nc(-c4ccc([N+](=O)[O-])cc4)cs3)CC2)c2ccccc2n1 ?
NTR1 ag: 2; aDG glyco up: -1; MC4R barr agon: 19*; TAG inh: 25; MC4R antagonist: 12; TbMetRS inhib: -1; MC4R barr conf: 11*; MOR DOR agonist: 7

What do the screens show for `COc1cccc(/C=N/Nc2ccc(Cl)nn2)c1OC`?
NTR1 ag: 2; aDG glyco up: 0; MC4R barr agon: -2; TAG inh: 11; MC4R antagonist: 10; TbMetRS inhib: 0

What do the screens show for `COc1ccc(NC(=O)C2(C)CCN2Cc2ccccc2Cl)cc1OC` (centres undefined)?
aDG glyco up: 1; MC4R barr agon: 1; TAG inh: -34; MC4R antagonist: -3; TbMetRS inhib: 0

What do the screens show for `CCOC(=O)c1c(C)n(-c2ccc(C)cc2)c2ccc(OCC(O)CNCC3CCCO3)cc12` (centres undefined)?
NTR1 ag: 18; aDG glyco up: -1; MC4R barr agon: 13*; TAG inh: 35; MC4R antagonist: 5; TbMetRS inhib: -1; MC4R barr conf: 17*; MOR DOR agonist: 10

Results for O=C(NCc1ccc(C(F)(F)F)cc1)C1CC(c2ccc(C(F)(F)F)cc2)=NO1 (centres undefined) ?
NTR1 ag: 6; aDG glyco up: 1; MC4R barr agon: 12*; TAG inh: -15; MC4R antagonist: -7; TbMetRS inhib: 0; MC4R barr conf: 2; MOR DOR agonist: 7

Results for CC(=O)Nc1sc2c(c1C(c1ccc(Cl)cc1)N1CCOCC1)CCCC2 (centres undefined) ?
NTR1 ag: 10; aDG glyco up: 0; MC4R barr agon: 0; TAG inh: -2; MC4R antagonist: 18; TbMetRS inhib: 0

How did NC(Cc1ccc(Cl)cc1)c1csc(Nc2cc(Oc3ccccc3)ncn2)n1 (centres undefined) do in these assays?
aDG glyco up: 0; MC4R barr agon: 7; TAG inh: 31; MC4R antagonist: -1; TbMetRS inhib: 0

What do the screens show for `COc1ccc(/C=N/NC(=O)c2ccc(COc3ccccc3Cl)o2)cc1`?
NTR1 ag: -2; aDG glyco up: 0; MC4R barr agon: 9.9*; TAG inh: -5; MC4R antagonist: 6; TbMetRS inhib: 0; MC4R barr conf: 6; MOR DOR agonist: 4

What do the screens show for `Cc1ccc(C(=O)NCCNc2nc3cc(C)c(C)cc3cc2C)cc1`?
NTR1 ag: 4; aDG glyco up: 1; MC4R barr agon: 15*; MC4R antagonist: -4; TbMetRS inhib: 0; MC4R barr conf: 20*; MOR DOR agonist: 4

What do the screens show for `O=C(Nc1cccc2ccccc12)c1csc([C@@H]2O[C@H](CO)[C@H](O)[C@H](O)[C@H]2O)n1`?
aDG glyco up: 0; MC4R barr agon: -1; TAG inh: 122; MC4R antagonist: 7; TbMetRS inhib: 0

How did CCOc1ccc(-n2cc(C(=O)NCc3ccco3)c3cc(OC)c(OC)cc3c2=O)cc1 do in these assays?
NTR1 ag: -1; aDG glyco up: 0; MC4R barr agon: 0; TAG inh: 2; MC4R antagonist: 3; TbMetRS inhib: -1

How did COc1ccc(C(=O)N/C(=C\c2ccc3c(c2)OCO3)C(=O)NCCc2nc3ccccc3[nH]2)cc1 do in these assays?
NTR1 ag: 1; aDG glyco up: 0; MC4R barr agon: 0; MC4R antagonist: 29*; TbMetRS inhib: 6.9*; U2OS cAMP counter: 3; MC4R antag conf: -2; TbMetRS confirm: 11*; Jurkat cytotox: 1; TbMetRS FP orth: 7

What do the screens show for `CCOc1cc(/C=C2/C(=N)N3OC(C)=CC3=NC2=O)ccc1OCCOc1ccccc1`?
NTR1 ag: 0; aDG glyco up: 0; MC4R barr agon: 14*; TAG inh: -38; MC4R antagonist: -2; TbMetRS inhib: -1; MC4R barr conf: 9.2*; MOR DOR agonist: 10

How did CCCCOc1cccc(OCC(=O)Nc2nc3ccccc3[nH]2)c1 do in these assays?
NTR1 ag: -2; aDG glyco up: 0; MC4R barr agon: 7; TAG inh: -8; MC4R antagonist: 33*; TbMetRS inhib: 36*; U2OS cAMP counter: -9; MC4R antag conf: -23; TbMetRS confirm: 48*; Jurkat cytotox: 1; TbMetRS FP orth: 14

How did Cc1cc(NC(=O)COc2ccc3oc4ccccc4c3c2)no1 do in these assays?
NTR1 ag: 0; aDG glyco up: 0; MC4R barr agon: 10*; TAG inh: -5; MC4R antagonist: 3; TbMetRS inhib: -1; MC4R barr conf: 1; MOR DOR agonist: 2

Source: PubChem (several laboratories)
